Data set [1] in a line: Acute toxicity in ip dosed Swiss-Webster mouse administered as single dose after 7 days. It counts as organism-based. Conditions: in vivo. The essentials:
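Mice given a single ip dose at each of four dose levels; lethality followed over 7 days; LD50 with 95% confidence limits estimated by the method of Weil. Compounds dissolved in minimal 1.5 M NaH2PO4, diluted with water; haloperidol in minimal 50% (w/v) tartaric acid-water.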

The subject of data set [2] is Mus musculus. Description: Depression of forced motor activity in Swiss-Webster mouse at 50 mg/kg, ip after 30 mins by rotarod test relative to control. Type of data set: functional. To be noted: route intraperitoneal. The essentials: (§1)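 Mice were dosed ip with vehicle or compound dissolved in a minimum of 1.5 M NaH2PO4 and diluted with water. On the rotarod, speed was 4 rpm for 30 sec, then 6 rpm for 30 sec, then increased every 30 sec up to a maximum of 50 rpm until the fall. Each mouse had four trials, two per day on two consecutive days, spaced 4–6 hr apart. The fourth trial was run 30 min after dosing. The read-out was trial time (sec) as % of control, with significance by Student's t test (p < 0.05).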

Data set [3] relates to Mus musculus. Description: Depression of forced motor activity in Swiss-Webster mouse at 12.5 mg/kg, ip after 30 mins by rotarod test relative to control. It counts as functional. Conditions: route intraperitoneal. The essentials: as §1
Background: The rotarod test checks motor coordination on a turning rod.

Data set [4] has as its system Mus musculus. Description: Depression of forced motor activity in Swiss-Webster mouse at 25 mg/kg, ip after 30 mins by rotarod test relative to control. It counts as functional. Conditions: route intraperitoneal. The essentials: as §1
Data set [5] has as its system Mus musculus. Description: Depression of spontaneous motor activity in Swiss-Webster mouse at 50 mg/kg, ip by photocell cage test relative to control. Type of data set: functional. To be noted: route intraperitoneal. The essentials: (§2)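 Compound was dissolved in minimal 1.5 M NaH2PO4, diluted with water and given ip. Two mice given the same dose went into each of three photocell actophotometer cages 10 min after the rotarod test started. Counts were taken over 15 min, starting 5 min after placement. A factorial design across cages cancelled differences between units. Results were given as % of control, with significance by Student's t test (p < 0.05).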

For data set [6], the system named is Mus musculus. Description: Depression of spontaneous motor activity in Swiss-Webster mouse at 12.5 mg/kg, ip by photocell cage test relative to control. It counts as functional. Conditions: route intraperitoneal. The essentials: as §2
The subject of data set [7] is Mus musculus. Description: Depression of spontaneous motor activity in Swiss-Webster mouse at 25 mg/kg, ip by photocell cage test relative to control. Type of data set: functional. To be noted: route intraperitoneal. The essentials: as §2
Data set [8] relates to Mus musculus. Description: Depression of forced motor activity in Swiss-Webster mouse at 60 mg/kg, ip after 30 mins by rotarod test relative to control. Type of data set: functional. To be noted: route intraperitoneal. The essentials:
(§3)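 Rotarod in mice: rod at 4 rpm for 30 sec, 6 rpm next 30 sec, then stepped up every 30 sec (max 50 rpm) until fall. Six mice at a time, four trials (two per day, 4–6 hr apart, two consecutive days); vehicle or compound ip 30 min before fourth trial. Time on rod as % of control; Student's t test, p < 0.05.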

Data set [9] deals with Mus musculus. Description: Depression of spontaneous motor activity in Swiss-Webster mouse at 30 mg/kg, ip by photocell cage test relative to control. It counts as functional. Conditions: route intraperitoneal. The essentials:
(§4)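 Spontaneous activity in three photocell cages: two mice given the same ip dose placed per cage 10 min after rotarod start; 15-min count begun 5 min after placement. Each dose run in factorial design across all three cages to offset unit sensitivity. Counts expressed as % of control; Student's t test, p < 0.05.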

Data set [10] deals with Mus musculus. The experiment in a line: Depression of spontaneous motor activity in Swiss-Webster mouse at 60 mg/kg, ip by photocell cage test relative to control. Type of data set: functional. Conditions: route intraperitoneal. The essentials:
as §4

Data set [11] relates to Mus musculus. Description: Depression of forced motor activity in Swiss-Webster mouse at 30 mg/kg, ip after 30 mins by rotarod test relative to control. It counts as functional. To be noted: route intraperitoneal. The essentials: as §3
The subject of data set [12] is Mus musculus. The experiment in a line: Depression of forced motor activity in Swiss-Webster mouse at 15 mg/kg, ip after 30 mins by rotarod test relative to control. Conditions: route intraperitoneal. It counts as functional. The essentials:
as §3

The subject of data set [13] is Mus musculus. The experiment in a line: Depression of spontaneous motor activity in Swiss-Webster mouse at 15 mg/kg, ip by photocell cage test relative to control. Conditions: route intraperitoneal. Type of data set: functional. The essentials: as §4
Data set [14] concerns Mus musculus. Description: Depression of forced motor activity in Swiss-Webster mouse at 100 mg/kg, ip after 30 mins by rotarod test relative to control. It counts as functional. To be noted: route intraperitoneal. The essentials:
as §3

Data set [15] relates to Mus musculus. The experiment in a line: Depression of spontaneous motor activity in Swiss-Webster mouse at 100 mg/kg, ip by photocell cage test relative to control. It counts as functional. To be noted: route intraperitoneal. The essentials: as §4
For data set [16], the system named is Rattus norvegicus. Description: Reduction in grip strength in Wistar rat at 20 mg/kg, ip after 0.5 to 1 hr. It counts as functional, organism-based. The arrangement: dose 20 mg/kg. The essentials:
(§5)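 Male Wistar rats (175–225 g) were injected ip, with three treated rats and one control per dose. Compounds were in minimal 1.5 M NaH2PO4 diluted with water; the reference drug was in minimal 50% (w/v) tartaric acid-water. Gross behavior was observed. Respiratory rate, heart rate, rectal temperature and pupil size were measured at time points after dosing.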

The test system of data set [17] is Rattus norvegicus. Description: Reduction of heart rate in Wistar rat at 1 to 6 mg/kg, ip after 0.5 to 1 hr. To be noted: 20 mg/kg, in the assay text read “20 mg/kg” for “1 to 6 mg/kg”. Type of data set: functional, organism-based. The essentials:
as §5

Data set [18] relates to Mus musculus. Description: Depression of spontaneous motor activity in ip dosed Swiss-Webster mouse by photocell cage test relative to control. Type of data set: functional, organism-based. The essentials:
as §2

Data set [19] deals with Rattus norvegicus. The experiment in a line: Reduction in body temperature in Wistar rat at 20 mg/kg, ip relative to control. Type of data set: functional. Conditions: route intraperitoneal. The essentials: as §5
Data set [20] deals with Rattus norvegicus. The experiment in a line: Reduction in startle response in Wistar rat at 20 mg/kg, ip after 0.5 to 1 hr. Type of data set: functional, organism-based. Further details: dose 20 mg/kg. The essentials:
as §5

For data set [21], the system named is Rattus norvegicus. Description: Depression of motor activity in Wistar rat at 20 mg/kg, ip after 0.5 to 1 hr. It counts as functional, organism-based. The arrangement: dose 20 mg/kg. The essentials: as §5
Data set [22] has as its system Mus musculus. Description: Depression of forced motor activity in ip dosed Swiss-Webster mouse after 30 mins by rotarod test relative to control. Type of data set: functional, organism-based. The essentials: as §1
The subject of data set [23] is Rattus norvegicus. Description: Reduction of respiration rate in Wistar rat at 1 to 6 mg/kg, ip after 0.5 to 1 hr. Type of data set: functional, organism-based. Conditions: 20 mg/kg, in the assay text read “20 mg/kg” for “1 to 6 mg/kg”. The essentials: as §5
Data set [24] deals with Rattus norvegicus. The experiment in a line: Induction of ptosis in Wistar rat at 20 mg/kg, ip after 10 mins to 3 hrs. It counts as functional, organism-based. Further details: dose 20 mg/kg. The essentials: as §5
In data set [25] the test system is Mus musculus. The experiment in a line: Acute toxicity in ip dosed Swiss-Webster mouse assessed as intense and prolonged convulsions administered as single dose after 72 hrs. It counts as organism-based. Conditions: in vivo.
For data set [26], the system named is Mus musculus. The experiment in a line: Depression of forced motor activity in Swiss-Webster mouse at 6.25 mg/kg, ip after 30 mins by rotarod test relative to control. It counts as functional. To be noted: route intraperitoneal. The essentials: as §1
The subject of data set [27] is Mus musculus. Description: Depression of spontaneous motor activity in Swiss-Webster mouse at 6.25 mg/kg, ip by photocell cage test relative to control. It counts as functional. Conditions: route intraperitoneal. The essentials: as §2
For data set [28], the system named is Rattus norvegicus. Description: Increase in salivation in Wistar rat at 25 mg/kg, ip after 2 hrs. It counts as functional, organism-based. Further details: dose 25 mg/kg. The essentials:
as §5

Data set [29] has as its system Rattus norvegicus. Description: Induction of ptosis in Wistar rat at 25 mg/kg, ip after 2 hrs. It counts as functional, organism-based. Further details: dose 25 mg/kg. The essentials:
as §5

Data set [30] concerns Rattus norvegicus. Description: Depression of motor activity in Wistar rat at 25 mg/kg, ip. It counts as functional, organism-based. The arrangement: dose 25 mg/kg. The essentials:
as §5

Data set [31] has as its system Rattus norvegicus. Description: Reduction in respiratory rate in Wistar rat at 25 mg/kg, ip. Further details: dose 25 mg/kg. It counts as functional, organism-based. The essentials: as §5
Data set [32] deals with Rattus norvegicus. Description: Induction of ptosis in Wistar rat at 25 mg/kg, ip after 0.5 to 1 hr. Type of data set: functional, organism-based. The arrangement: dose 25 mg/kg. The essentials: as §5
Data set [33] has as its system Rattus norvegicus. The experiment in a line: Reduction in heart rate in Wistar rat at 25 mg/kg, ip. It counts as functional, organism-based. The arrangement: dose 25 mg/kg. The essentials:
as §5

The subject of data set [34] is Rattus norvegicus. Description: Increase in salivation in Wistar rat at 25 mg/kg, ip after 0.5 to 1 hr. Further details: dose 25 mg/kg. Type of data set: functional, organism-based. The essentials: as §5
The test system of data set [35] is Rattus norvegicus. Description: Reduction in rectal temperature in Wistar rat at 25 mg/kg, ip relative to control. To be noted: route intraperitoneal. Type of data set: functional. The essentials: as §5

Active and inactive are the calls of the source. The calls are words filed in the database; no cut-off is given here.

As for `O[C@@]1(c2ccc(C(F)(F)F)cc2)CCN2CCCCC2C1` (single isomer, unassigned), the LD50 at 168 h in [1] stood at 130 mg/kg. In addition, the Activity was found to be 83.5% in the data set with Mus musculus [2]; 99.3% with Mus musculus [3]; 92.3% in the data set with Mus musculus [4]; 45.2% in the data set on Mus musculus [5]; 49.7% in the data set with Mus musculus [6]; 82.7% in the data set with Mus musculus [7].

`O[C@@]1(c2cccc(Cl)c2)CCN2CCCCC2C1` (single isomer, unassigned): the Activity with Mus musculus [8] came to 51.4%; with Mus musculus [9], 154.9%; in the data set with Mus musculus [10] it was 44.3%; in the data set on Mus musculus [11], 105%; with Mus musculus [12], 96.5%; with Mus musculus [13], 166.7%. The compound further had a median lethal dose (LD50) at 168 h in data set [1] of 180 mg/kg.

In data set [1], `O[C@@]1(c2cccc(C(F)(F)F)c2)CCN2CCCCC2C1` (single isomer, unassigned) had an LD50 at 168 h of 262 mg/kg. Moreover, the Activity with Mus musculus [2] worked out at 100.5%; in the data set with Mus musculus [14] it was 29.6%; with Mus musculus [4], 97.9%; in the data set with Mus musculus [5] it was 111%; with Mus musculus [7], 119%; with Mus musculus [15], 5.5%.

Consider `O=C(c1ccc(F)cc1)[C@@H]1CCN2CCCC[C@@H]2C1` (single isomer, unassigned), for which the outcome with Rattus norvegicus [16], in the data set on Rattus norvegicus [17], in the data set on Rattus norvegicus [20], in the data set on Rattus norvegicus [21], with Rattus norvegicus [23] and with Rattus norvegicus [24] was Active. Further, the Activity in the data set with Mus musculus [8] was 4.8%; in the data set with Mus musculus [9] it was 9.6%; with Mus musculus [10], 0%; in the data set on Mus musculus [11], 15.2%; in the data set on Mus musculus [18] it was “Dose-dependent effect”; in the data set with Mus musculus [12], 26.5%. The Activity with Mus musculus [13] was 2.5%; in the data set on Mus musculus [22] it was “Dose-dependent effect”. In data set [1], this compound came in with an LD50 at 168 h of 193 mg/kg. Further, in the data set with Rattus norvegicus [19], the T was 3 °C.

Regarding `O=C(c1ccc(F)cc1)[C@H]1CCN2CCCC[C@@H]2C1` (single isomer, unassigned), the LD50 at 168 h in [1] was found to be 86.1 mg/kg. The Activity result in the data set with Mus musculus [25] was “Toxic”; in the data set on Mus musculus [26] it was 65.6%; in the data set with Mus musculus [27], 95.6%; with Mus musculus [18], “Dose-dependent effect”; with Mus musculus [3] it was 55.5%; in the data set on Mus musculus [4], 23%. The figures for the Activity in the data set on Mus musculus [6], in the data set on Mus musculus [22] and in the data set on Mus musculus [7] were 48.5%, “Dose-dependent effect” and 10.2%, respectively. Also, the result in the data set with Rattus norvegicus [28] and with Rattus norvegicus [29] was inactive. Moreover, the outcome in the data set on Rattus norvegicus [30], in the data set with Rattus norvegicus [31], in the data set with Rattus norvegicus [32], in the data set with Rattus norvegicus [33] and in the data set on Rattus norvegicus [34] was Active. For the same compound, the T in the data set with Rattus norvegicus [35] was determined as 2.9 °C.

The LD50 is the dose expected to kill half of the subjects tested. A low value points to a more toxic substance.
